From ChEMBL document CHEMBL1137761, “Synthesis and activity evaluation of phenylurea derivatives as potent antitumor agents” (Bioorg Med Chem, 2009)
Calls of active or inactive are those of the source. No cut-off for these calls is given here.

Experiments:
CCRF-CEM [1] = assay: Cytotoxicity against human CEM cells after 72 hrs by MTT assay; format: functional, cell-based
Method in brief: (§1)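 Cells kept in RPMI-1640 with 10% heat-inactivated FCS plus penicillin/streptomycin at 37 °C, 5% CO2. Seeded at 1 × 10^5 cells per well and treated at 0.001–100 µM for 72 h at 37 °C. Viability read by MTT. IC50 was the concentration killing 50% relative to untreated controls, by non-linear regression. Duplicate wells, three independent experiments.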

CCRF-CEM [2] = assay: Cell cycle arrest in human CEM cells assessed as accumulation at G0/G1 phase at 3.3 uM after 18 hrs by flow cytometry; format: functional
Method in brief: (§2)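 CEM cells grown in RPMI-1640 with 10% heat-inactivated FCS at 37 °C, 5% CO2, exposed to compound for 18 h at 37 °C. Fixed in 70% ethanol 18 h at 4 °C, RNase A (50 µg/ml) 0.5 h at 37 °C, then propidium iodide (final 50 µg/ml) 0.5 h at 4 °C. Flow cytometry on 10^4 cells per sample gave phase distribution.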

Bos taurus [3] = species on record: Bos taurus; assay: Inhibition of calf brain beta-tubulin polymerization at 3.3 uM after 30 mins by spectrophotometry
Method in brief: (§3)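 Calf brain tubulin (100 µL at 1 mg/ml) was mixed with 400 µL buffer: 0.1 M MES, 1 mM EGTA, 0.5 mM MgCl2, 0.1 mM EDTA, 2.5 M glycerol. Compound or solvent control was added, then GTP to a final 1 mM. OD340 was read at 0 min (baseline) and at 30 min, with assembly at room temperature.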

CCRF-CEM [4] = assay: Cell cycle arrest in human CEM cells assessed as accumulation at G2/M phase at 3.3 uM after 18 hrs by flow cytometry; format: functional; method in brief: as §2
CCRF-CEM [5] = assay: Cell cycle arrest in human CEM cells assessed as accumulation at S phase at 3.3 uM after 18 hrs by flow cytometry; format: functional; method in brief: as §2
CCRF-CEM [6] = assay: Induction of apoptosis in human CEM cells at 3.3 uM after 18 hrs by flow cytometry; format: functional
Method in brief: (§4)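 CEM cells exposed 18 h at 37 °C, then ethanol-fixed, RNase-treated and stained with propidium iodide (final 50 µg/ml). Flow cytometry on 10^4 cells per sample. Dead cells were scored as the population left of the G1/G0 peak, reflecting DNA degradation, and reported as percent.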

CCRF-CEM [7] = assay: Cell cycle arrest in human CEM cells assessed as accumulation at S phase at 3.2 uM after 18 hrs by flow cytometry; format: functional; method in brief: as §2
CCRF-CEM [8] = assay: Cell cycle arrest in human CEM cells assessed as accumulation at G0/G1 phase at 3.2 uM after 18 hrs by flow cytometry; format: functional; method in brief: as §2
CCRF-CEM [9] = assay: Cell cycle arrest in human CEM cells assessed as accumulation at G2/M phase at 3.2 uM after 18 hrs by flow cytometry; format: functional; method in brief: as §2
CCRF-CEM [10] = assay: Induction of apoptosis in human CEM cells at 3.2 uM after 18 hrs by flow cytometry; format: functional; method in brief: as §4
CCRF-CEM [11] = assay: Cell cycle arrest in human CEM cells assessed as accumulation at G0/G1 phase at 6.4 uM after 18 hrs by flow cytometry; format: functional; settings: in the assay text read “10 uM” for “6.4 uM”; method in brief: as §2
CCRF-CEM [12] = assay: Induction of apoptosis in human CEM cells at 6.4 uM after 18 hrs by flow cytometry; format: functional; settings: in the assay text read “10 uM” for “6.4 uM”; method in brief: as §4
CCRF-CEM [13] = assay: Cell cycle arrest in human CEM cells assessed as accumulation at S phase at 6.4 uM after 18 hrs by flow cytometry; format: functional; settings: in the assay text read “10 uM” for “6.4 uM”; method in brief: as §2
CCRF-CEM [14] = assay: Cell cycle arrest in human CEM cells assessed as accumulation at G2/M phase at 6.4 uM after 18 hrs by flow cytometry; format: functional; settings: in the assay text read “10 uM” for “6.4 uM”; method in brief: as §2
Bos taurus [15] = species on record: Bos taurus; assay: Inhibition of calf brain beta-tubulin polymerization at 10 uM after 30 mins by spectrophotometry; method in brief: as §3
Daudi = assay: Cytotoxicity against human Daudi cells after 72 hrs by MTT assay; format: functional, cell-based; method in brief: as §1
MCF7 = assay: Cytotoxicity against human MCF7 cells after 72 hrs by MTT assay; format: functional, cell-based; settings: MCF7, 72 h; method in brief: as §1
MIA PaCa-2 = assay: Cytotoxicity against human MIAPaCa2 cells after 72 hrs by MTT assay; format: functional, cell-based; settings: MIA PaCa-2, 72 h; method in brief: as §1
PC-3 = assay: Cytotoxicity against human PC3 cells after 72 hrs by MTT assay; format: functional, cell-based; settings: PC-3, 72 h; method in brief: as §1
CCRF-CEM [16] = assay: Induction of apoptosis in human CEM cells at 10 uM after 18 hrs by flow cytometry; format: functional; settings: in the assay text read “6.4 uM” for “10 uM”; method in brief: as §4
CCRF-CEM [17] = assay: Cell cycle arrest in human CEM cells assessed as accumulation at G2/M phase at 10 uM after 18 hrs by flow cytometry; format: functional; settings: in the assay text read “6.4 uM” for “10 uM”; method in brief: as §2
CCRF-CEM [18] = assay: Cell cycle arrest in human CEM cells assessed as accumulation at G0/G1 phase at 10 uM after 18 hrs by flow cytometry; format: functional; settings: in the assay text read “6.4 uM” for “10 uM”; method in brief: as §2
LoVo = assay: Cytotoxicity against human LoVo cells after 72 hrs by MTT assay; format: functional, cell-based; method in brief: as §1
Bel-7402 = assay: Cytotoxicity against human Bel7402 cells after 72 hrs by MTT assay; format: functional, cell-based; settings: Bel-7402, 72 h; method in brief: as §1
DU-145 = assay: Cytotoxicity against human DU145 cells after 72 hrs by MTT assay; format: functional, cell-based; settings: DU-145, 72 h; method in brief: as §1
[19] = Cytotoxicity against human DND1A cells after 72 hrs by MTT assay; format: functional, cell-based; method in brief: as §1
Bos taurus [20] = species on record: Bos taurus; assay: Inhibition of calf brain beta-tubulin polymerization at 6.4 uM after 30 mins by spectrophotometry; method in brief: as §3
CCRF-CEM [21] = assay: Cell cycle arrest in human CEM cells assessed as accumulation at S phase at 10 uM after 18 hrs by flow cytometry; format: functional; settings: in the assay text read “6.4 uM” for “10 uM”; method in brief: as §2
CCRF-CEM [22] = assay: Cytotoxicity against human CEM cells after 24 hrs by MTT assay; format: functional, cell-based
Method in brief: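 CEM cells treated at a range of concentrations for 24 h. Cell death measured by MTT.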

SMILES: COc1cc(NC(=O)Nc2cccc(NC(=O)C(C)Br)c2)cc(OC)c1OC (centres undefined)
- IC50 (CCRF-CEM [1]): 3.99 µM

SMILES: O=C(CBr)Nc1cccc(NC(=O)NCCCl)c1
- IC50 (CCRF-CEM [1]): 0.77 µM

SMILES: CC(=O)NC(=O)Nc1cccc(NC(=O)CBr)c1
- IC50 (CCRF-CEM [1]): 3.2 µM

SMILES: O=C(CCCl)NC(=O)Nc1cccc(NC(=O)CBr)c1
- IC50 (CCRF-CEM [1]): 1.9 µM

SMILES: O=C(CBr)Nc1cccc(NC(=O)Nc2ccccc2)c1
- IC50 (CCRF-CEM [1]): 0.86 µM

SMILES: CC(Br)C(=O)NC(=O)Nc1cccc(NC(=O)C(C)Br)c1 (centres undefined)
- IC50 (CCRF-CEM [1]): 1.34 µM

SMILES: O=CNC(=O)Nc1cccc(NC(=O)CBr)c1
- IC50 (CCRF-CEM [1]): 0.85 µM
- Activity (CCRF-CEM [2]): 33.5%
- inhibition (Bos taurus [3]): inactive
- Activity (CCRF-CEM [4]): 2%
- Activity (CCRF-CEM [5]): 12.9%
- Activity (CCRF-CEM [6]): 52.6%

SMILES: CC(Br)C(=O)Nc1cccc(NC(=O)NC=O)c1 (centres undefined)
- IC50 (CCRF-CEM [1]): 10.2 µM

SMILES: CC(Br)C(=O)Nc1cccc(NC(=O)NCCCl)c1 (centres undefined)
- IC50 (CCRF-CEM [1]): 22.7 µM

SMILES: COc1cc(NC(=O)Nc2cccc(NC(=O)CBr)c2)cc(OC)c1OC
- IC50 (CCRF-CEM [1]): 1 µM

SMILES: CC(Br)C(=O)Nc1cccc(C(=O)NC(N)=O)c1 (centres undefined)
- IC50 (CCRF-CEM [1]): 1.47 µM
- Activity (CCRF-CEM [7]): 25.3%
- Activity (CCRF-CEM [8]): 2%
- Activity (CCRF-CEM [9]): 63.2%
- Activity (CCRF-CEM [10]): 9.5%

SMILES: NC(=O)NC(=O)c1cccc(NC(=O)CBr)c1
- IC50 (CCRF-CEM [1]): 0.725 µM

SMILES: O=C(CI)Nc1cccc(NC(=O)NCCCl)c1
- IC50 (CCRF-CEM [1]): 0.1 µM
- Activity (CCRF-CEM [11]): 34.1%
- Activity (CCRF-CEM [12]): 33.2%
- Activity (CCRF-CEM [13]): 30.1%
- Activity (CCRF-CEM [14]): 2.6%
- inhibition (Bos taurus [15]): inactive

SMILES: CC(=O)NC(=O)Nc1cccc(NC(=O)C(C)Br)c1 (centres undefined)
- IC50 (CCRF-CEM [1]): 10.6 µM

SMILES: CC(Br)C(=O)Nc1cccc(NC(=O)NC(=O)CCCl)c1 (centres undefined)
- IC50 (CCRF-CEM [1]): 2.05 µM

SMILES: O=C(CBr)NC(=O)Nc1cccc(NC(=O)CBr)c1
- IC50 (CCRF-CEM [1]): 0.56 µM
- IC50 (Daudi): 0.38 µM
- IC50 (MCF7): 0.59 µM
- IC50 (MIA PaCa-2): 2.81 µM
- IC50 (PC-3): > 100 µM
- Activity (CCRF-CEM [16]): 24.8%
- Activity (CCRF-CEM [17]): 13.2%
- Activity (CCRF-CEM [18]): 48.3%
- IC50 (LoVo): 1.99 µM
- IC50 (Bel-7402): 4.07 µM
- IC50 (DU-145): 1.28 µM
- IC50 [19]: 0.51 µM
- inhibition (Bos taurus [20]): inactive
- Activity (CCRF-CEM [21]): 13.7%
- Activity (CCRF-CEM [22]): Dose-dependent effect
